# From PMC5362268 (Cell, 2017)
# What was measured:
# RRAS2 = RRAS2 (Homo sapiens, UniProt P62070); experiment: MST with RAS GTPases; type: binding; settings: selectivity panel, GppNHp-loaded
# HRAS^wt = HRAS^wt (Homo sapiens, UniProt P01112); experiment: MST with RAS GTPases; type: binding; settings: selectivity panel, GppNHp-loaded
# KP^f/fC mice = experiment: Toxicity in KP^f/fC mouse study; type: in vivo; settings: 30 mg/kg IP once daily
# [1] = tested on: phosphorylated ERK in MDA-MB-231 xenograft; experiment: Pharmacodynamic study using MDA-MB-231 cells; type: in vivo, mouse; settings: 30 mg/kg IP once per day for 6 d, vs vehicle
# Method in brief: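 Eight-week-old athymic nude mice received 8 million MDA-MB-231 cells subcutaneously. After 4 d they were grouped at ~128 mm³ tumours and dosed IP once daily for 6 d with 30 mg/kg in 5% DMSO HBSS pH 4, or with that vehicle. Tumours were then analysed for phosphorylated ERK.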
# [2] = tested on: BRAF^V600E-CAAX-expressing MEF cells; experiment: Viability assay in mouse embryo fibroblasts; type: cell-based
# DLD-1 cells = experiment: Pan-RAS siRNA knockdown and viability; type: cell-based, human; settings: 24 h
# Method in brief: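 DLD-1 cells reverse-transfected in 6-well plates with siRNA pools against HRAS, KRAS and NRAS, or a non-targeting pool. Cells then re-suspended in serum-free RPMI and seeded at 10,000 cells/well in 384-well plates overnight. Dilution series added from 10× stocks in serum-free Opti-mem; 24 h incubation; viability by CellTiter-Glo.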
# [3] = tested on: pERK and pAKT in BJeLR (HRAS^V12) cells; experiment: Western blots of RAS signaling; type: cell-based, human
# Method in brief: (§1)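 Cells seeded 16 h before use in DMEM with 10% or 2% FBS plus P/S. Compound added in serum-free DMEM or DMEM 2% FBS for the indicated times. Lysis in HEPES pH 7.4 buffer with phosphatase and protease inhibitors; SDS-PAGE, PVDF transfer, Li-COR blocking, primary antibodies (1:1000) overnight at 4 °C.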
# GDP complex of KRAS^G12D = GDP complex of KRAS^G12D (Homo sapiens, UniProt P01116, G12D); experiment: MST, GDP-bound KRAS^G12D; type: binding; settings: compared with GppNHp-bound KRAS^G12D
# [4] = tested on: pERK and pAKT in HT-1080 cells (NRAS^Q61K); experiment: Western blots of RAS signaling; type: cell-based, human
# Method in brief: as §1
# NRAS^wt = NRAS^wt (Homo sapiens, UniProt P01111); experiment: MST with RAS GTPases; type: binding; settings: selectivity panel, GppNHp-loaded
# NRAS^wt, sequence (P01111 whole entry): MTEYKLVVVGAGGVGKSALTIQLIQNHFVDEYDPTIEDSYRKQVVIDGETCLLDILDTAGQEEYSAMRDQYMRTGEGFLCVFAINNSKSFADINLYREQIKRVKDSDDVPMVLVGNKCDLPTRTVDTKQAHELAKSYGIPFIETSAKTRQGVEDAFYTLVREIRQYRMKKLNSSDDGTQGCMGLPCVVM
# KRAS^wt = KRAS^wt (Homo sapiens, UniProt P01116); experiment: MST with RAS GTPases; type: binding; settings: selectivity panel, GppNHp-loaded
# [5] = Solubility of compound 3144; type: physicochemical
# [6] = Pharmacokinetic analysis in mice; type: in vivo, mouse; settings: 20 mg/kg, plasma
# Method in brief: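 Plasma flash-frozen in liquid nitrogen, stored at −80 °C, and assayed by UPLC-MS-MS. Plasma from six untreated mice used for calibration and matrix correction. AUCINF calculated from t = 0 to infinity using calculated half-life and last measured concentration.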
# [7] = tested on: PDTALL22 patient T-ALL xenograft; experiment: Patient-derived xenograft study; type: in vivo, mouse; settings: 30 mg/kg IP
# Method in brief: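 Retrovirally transduced luciferase-expressing T-ALL cells were expanded in primary recipients, harvested from spleen and injected into secondary recipients. These were randomised into two groups of 5 with equal luciferase load. Dosing: vehicle or 30 mg/kg IP in 5% DMSO in HBSS pH 4 on days 0, 1, 4, 5, 7, 8. Imaging on days 0, 4 and 8; sacrifice on day 8 for spleen weight and human CD45+ cells.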
# [8] = tested on: T-ALL cells with mutant NRAS (G13V and G13D); experiment: Viability of primary T-ALL patient samples; type: cell-based; settings: Homo sapiens, 72 h
# Method in brief: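 Primary T-ALL lymphoblasts, 250,000 per well in 24-well plates, in triplicate. Treated with DMSO vehicle or test compound across 1 to 5 μM for 72 h. Viability by flow-based kit with counting beads, gating out GFP+ stromal cells and PI+ dead cells and particles.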
# MDA-MB-231 xenograft = experiment: Xenograft therapeutic study in mice; type: in vivo, mouse; settings: 180 mg/kg orally, 10 doses, 15 days of treatment, nude mice
# Method in brief: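 Eight-week-old female nude mice received 7 million MDA-MB-231 cells subcutaneously. After 3 d they were randomised at ~58 mm³ tumours. Dosing was oral, 180 mg/kg (12 mg/mL, 10% DMSO, pH 4) or vehicle, 10 doses over 14 d. Tumours measured by caliper every 2 d; volume = 0.523 × length × width².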
# [9] = Microsomal stability assay; type: in vitro ADME; settings: human, over 120 minutes
# Method in brief: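 Liver microsomes incubated in 100 mM phosphate buffer, pH 7.4, supplemented with an NADPH-regenerating system (solutions A and B).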
# SW480 (KRAS^G12V) = experiment: Multicellular tumor spheroids; type: cell-based, human; settings: low-adherence plates, 72 h
# HRAS^wt, sequence (P01112 whole entry): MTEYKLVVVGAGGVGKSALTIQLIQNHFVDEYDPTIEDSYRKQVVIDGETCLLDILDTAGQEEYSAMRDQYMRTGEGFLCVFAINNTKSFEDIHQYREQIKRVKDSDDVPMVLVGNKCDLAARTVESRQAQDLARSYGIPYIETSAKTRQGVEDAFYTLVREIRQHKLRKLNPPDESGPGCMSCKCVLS
# RRAS2, sequence (P62070 whole entry): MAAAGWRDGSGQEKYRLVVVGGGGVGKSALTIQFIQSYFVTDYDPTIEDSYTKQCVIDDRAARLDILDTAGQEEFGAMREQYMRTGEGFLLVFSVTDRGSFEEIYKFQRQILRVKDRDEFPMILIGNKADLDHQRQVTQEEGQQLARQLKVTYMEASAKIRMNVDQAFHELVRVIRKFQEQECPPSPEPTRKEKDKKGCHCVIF
structure (smiles),measurement,setting,value
"NC1(C(=O)NCCCn2cc(-c3ccc(OC(F)(F)F)cc3)c3cc(CN4CCN(Cc5c(Cl)cccc5Cl)CC4)ccc32)CCNCC1 [compound 3144, 4-amino-N-(3-(5-((4-(2,6-dichlorobenzyl)piperazin-1-yl)methyl)-3-(4-(trifluoromethoxy)phenyl)-1H-indol-1-yl)propyl)piperidine-4-carboxamide]",binding by MST,RRAS2,weak binding
same,binding by MST,HRAS^wt,detected binding
same,toxicity,KP^f/fC mice,Toxicity was observed
same,tumor pERK levels,[1],somewhat decreased
same,concentrations showing lethality,[2]; BRAF^V600E-CAAX-expressing MEFs,≥ 20 µM
same,sensitivity after Kras excision and BRAF^V600E-CAAX introduction,[2]; compared with Kras^lox/lox MEFs,resistance
same,concentration up to which cells were resistant,"DLD-1 cells; DLD-1 (KRAS^G13D), high cell density, no RAS knockdown",> 20 µM
same,"effect of combined HRAS, NRAS and KRAS knockdown on compound lethality","DLD-1 cells; si-panRAS vs non-targeting siRNA, CellTiter-Glo",sensitization
same,EGF-induced pAKT and pERK abundance,[3],suppressed to a degree
same,pERK and pAKT abundance,[3],somewhat decreased
same,affinity for the GDP complex,GDP complex of KRAS^G12D,reduced affinity
same,pERK and pAKT abundance,[4],somewhat decreased
same,EGF-induced pAKT and pERK abundance,[4]; 10 ng/mL EGF 15 min,suppressed to a degree
same,binding by MST,NRAS^wt,detected binding
same,binding by MST,KRAS^wt,detected binding
same,concentration without visible precipitation,"[5]; aqueous buffers (e.g., phosphate buffered saline), room temperature, 1.5% DMSO",≥ 250 µM
same,solubility,"[5]; aqueous solutions, aqueous buffer, kinetic from dmso stock",5 µM
same,Tlast,"[6]; IP, male C57BL/6 mice",12 h
same,Tlast,"[6]; IV, male C57BL/6 mice",12 h
same,HL_Lambda_z,"[6]; PO, male C57BL/6 mice",>12 h
same,Tlast,"[6]; PO, male C57BL/6 mice",12 h
same,AUC(0-inf),"[6]; male, C57BL/6, mouse, po",5650 ng·h/mL
same,percent of infiltrative human CD45+ cells in spleen,[7]; day 8,reduction
same,spleen cellularity (hematoxylin and eosin),[7]; day 8,decreased cellularity
same,spleen size,[7]; day 8,decrease in size
same,tumor burden (luciferase imaging),"[7]; days 0, 1, 4, 5, 7, 8, imaged after 4 and 8 days",decrease in tumor burden
same,viability at 5 µM,[8],20 to 40%
same,tumor growth,MDA-MB-231 xenograft,inhibition of tumor growth
same,stability in liver microsomes,[9],relatively stable
same,spheroid size,SW480 (KRAS^G12V),decreased in size in a dose-dependent manner
